A short description of data set [1]: cells. The following applies: Orthoebolavirus, Mayinga, HEK-293T. In kind it is cell-based, Ebolavirus, HEK293T.
A short description of data set [2]: Cytotoxicity against human HEK293T cells incubated for 48 hrs by MTT assay. The following applies: HEK293T cells. The data set is classed as cell-based, HEK-293T. The method in brief: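 HEK293T cells at 10⁵ cells/ml were added to two-fold compound dilutions in 10% DMEM and incubated 48 h at 37 °C, 5% CO2. MTT (5 mg/ml stock in PBS, 1/10 volume) was added for 2 h, and formazan was dissolved in DMSO before reading optical density. Each concentration was run in triplicate. CC50 was the concentration giving 50% cell death, or halving OD versus control.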

The nature of data set [3]: cells. The data set is classed as cell-based, HEK293T. The following applies: Vesicular stomatitis virus, HEK-293T.
A short description of another data set: in vitro. The following applies: human, HEK293T cells.

The text below walks through data of ChEMBL document CHEMBL4706564 (Eur J Med Chem, 2020).

The structures appear in SMILES notation.

Regarding `CC1(C)[C@H]2CC[C@]1(C)[C@H](OC(=O)CCCN1CCOCC1)C2`, the values for the IC50 in the data set “cells [1]” and in “cells [3]” were 6.5 µM and 288 µM, respectively. The compound further showed a CC50 at 48 h in data set [2] of 210 µM. Further, in the data set “in vitro”, the selectivity ratio was determined as 33.
In the case of `CCN1CCN(CC(=O)O[C@@H]2C[C@@H]3CC[C@@]2(C)C3(C)C)CC1`, the concentration for half-maximal inhibition (IC50) was 1.6 µM in “cells [1]” and 264 µM in “cells [3]”. The CC50 at 48 h in data set [2] was found to be 130 µM. The selectivity ratio in “in vitro” worked out at 80.
For `CCN(CC)CC(=O)O[C@@H]1C[C@@H]2CC[C@@]1(C)C2(C)C`, the IC50 worked out at 5.6 µM in the data set “cells [1]” and 561 µM in “cells [3]”. The compound also showed a CC50 at 48 h in data set [2] of 344 µM. The selectivity ratio in the data set “in vitro” was 61.
In the case of `CC1(C)[C@H]2CC[C@]1(C)[C@H](OC(=O)CCN1CCN(CCO)CC1)C2`, the IC50 in the data set “cells [1]” amounted to 1.8 µM; in “cells [3]”, 259 µM. The compound also yielded a CC50 at 48 h in data set [2] of 272 µM. Moreover, in “in vitro”, the selectivity ratio was determined as 153.
Regarding `CN1CCN(CCCC(=O)O[C@@H]2C[C@@H]3CC[C@@]2(C)C3(C)C)CC1`, the IC50 in “cells [1]” worked out at 0.6 µM; in “cells [3]”, 97.3 µM. The same compound had a CC50 at 48 h in data set [2] of 99.2 µM.
Regarding `CN(C)CCC(=O)O[C@@H]1C[C@@H]2CC[C@@]1(C)C2(C)C`, in “cells [1]”, the IC50 turned out to be 30 µM. In addition, the CC50 at 48 h in data set [2] amounted to 505 µM. The selectivity ratio in the data set “in vitro” was found to be 17.
Regarding `CC1(C)[C@H]2CC[C@]1(C)[C@H](OC(=O)CCCN1CCN(CCN)CC1)C2`, the figures for the IC50 in the data set “cells [1]” and in the data set “cells [3]” were 0.6 µM and 50.4 µM, respectively. Besides, the midpoint of cytotoxicity in data set [2], the CC50 at 48 h, lay at 71.1 µM. Besides, in “in vitro”, the selectivity ratio worked out at 125.
In turn, `CCOC(=O)N1CCN(CCC(=O)O[C@@H]2C[C@@H]3CC[C@@]2(C)C3(C)C)CC1` showed a half-inhibitory concentration (IC50) in the data set “cells [1]” of 28.3 µM. In data set [2], this compound displayed a CC50 at 48 h of 110 µM. In “in vitro”, the selectivity ratio came to 4.
`CCN1CCN(CCCC(=O)N[C@@H]2C[C@H]3CC[C@]2(C)C3(C)C)CC1`: the IC50 in “cells [1]” worked out at 2.1 µM; in “cells [3]”, 268 µM. Also, the CC50 at 48 h in data set [2] is 268 µM. Besides, in “in vitro”, the selectivity ratio stood at 129.
In turn, `CC1CCN(CC(=O)O[C@@H]2C[C@H]3CC[C@]2(C)C3(C)C)CC1` had an IC50 in the data set “cells [1]” of 3.1 µM. In addition, in data set [2], the 50% cytotoxic concentration (CC50) at 48 h stood at 34.1 µM. Besides, the selectivity ratio in “in vitro” was determined as 11.
For the compound `CN1CCN(CCCC(=O)N[C@@H]2C[C@H]3CC[C@]2(C)C3(C)C)CC1`, the figures for the IC50 in the data set “cells [1]” and in the data set “cells [3]” were 2.5 µM and 475 µM, respectively. In data set [2], the CC50 at 48 h turned out to be 475 µM. In addition, the selectivity ratio in the data set “in vitro” was 191.
Consider `CN1CCN(CCC(=O)N[C@@H]2C[C@H]3CC[C@]2(C)C3(C)C)CC1`, for which the IC50 in “cells [1]” amounted to 2.6 µM; in “cells [3]”, 486 µM. In data set [2], this compound displayed a CC50 at 48 h of 486 µM. The selectivity ratio in “in vitro” stood at 187.
As for `CC1(C)[C@H]2CC[C@]1(C)[C@H](OC(=O)CN1CCN(Cc3ccccc3)CC1)C2`, the results for the IC50 in “cells [1]” and in the data set “cells [3]” were 1.3 µM and 39.8 µM, respectively. The midpoint of cytotoxicity in data set [2], the CC50 at 48 h, lay at 59.4 µM. Further, the selectivity ratio in the data set “in vitro” stood at 44.
In the case of `CC1CCN(CC(=O)O[C@H]2C[C@@H]3CC[C@@]2(C)C3(C)C)CC1`, the IC50 in “cells [1]” was 4.4 µM. Moreover, the CC50 at 48 h in data set [2] stood at 34.1 µM. Further, the selectivity ratio in the data set “in vitro” was found to be 8.
Regarding `CC1CCN(CCCC(=O)O[C@@H]2C[C@@H]3CC[C@@]2(C)C3(C)C)CC1`, the IC50 in “cells [1]” stood at 9.3 µM; in the data set “cells [3]”, 276 µM. The same compound returned a CC50 at 48 h in data set [2] of 171 µM.
With `CC1(C)[C@H]2CC[C@]1(C)[C@H](OC(=O)CCN1CCN(Cc3ccccc3)CC1)C2`, the concentration for half-maximal inhibition (IC50) in “cells [1]” worked out at 0.3 µM; in “cells [3]”, 27 µM. The CC50 at 48 h in data set [2] is 39 µM. In addition, in the data set “in vitro”, the selectivity ratio came out at 150.
The matching figures for `CC1(C)[C@H]2CC[C@]1(C)[C@H](OC(=O)CCCCN1CCCCC1)C2`: 0.6 µM, 105 µM, 101 µM and 162.
Consider `CC1CCN(CCC(=O)N[C@@H]2C[C@H]3CC[C@]2(C)C3(C)C)CC1`, for which the IC50 in “cells [1]” came out at 2.6 µM; in the data set “cells [3]”, 93.6 µM. The same compound returned a CC50 at 48 h in data set [2] of 93.6 µM. Besides, in “in vitro”, the selectivity ratio came to 36.
With `CCOC(=O)N1CCN(CCCC(=O)O[C@@H]2C[C@@H]3CC[C@@]2(C)C3(C)C)CC1`, the IC50 stood at 2.6 µM in “cells [1]” and 49.1 µM in “cells [3]”. The compound further showed a CC50 at 48 h in data set [2] of 60.4 µM. In addition, in the data set “in vitro”, the selectivity ratio was determined as 23.
In the case of `CC1CCN(CC(=O)O[C@@H]2C[C@@H]3CC[C@@]2(C)C3(C)C)CC1`, the IC50 in the data set “cells [1]” stood at 8.5 µM; in “cells [3]” it was 35 µM. This compound also returned a CC50 at 48 h in data set [2] of 71.6 µM. The selectivity ratio in the data set “in vitro” is 8.
As for `CC1(C)[C@H]2CC[C@]1(C)[C@H](OC(=O)CN1CCN(CCN)CC1)C2`, the IC50 amounted to 2.2 µM in “cells [1]” and 24.1 µM in “cells [3]”. Moreover, it took 247 µM to reach half-maximal cytotoxicity in data set [2] (CC50 at 48 h). The selectivity ratio in the data set “in vitro” turned out to be 114.
In the case of `CN1CCN(CC(=O)O[C@@H]2C[C@@H]3CC[C@@]2(C)C3(C)C)CC1`, the results for the IC50 in the data set “cells [1]” and in “cells [3]” were 6.8 µM and 485 µM, respectively. This compound also came in with a 50% cytotoxic concentration (CC50) at 48 h in data set [2] of 312 µM. In “in vitro”, the selectivity ratio worked out at 46.
Take `CCN(CC)CCCC(=O)O[C@@H]1C[C@@H]2CC[C@@]1(C)C2(C)C`: the IC50 in “cells [1]” came to 0.3 µM; in “cells [3]”, 195 µM. In addition, in data set [2], the CC50 at 48 h is 166 µM. The selectivity ratio in the data set “in vitro” came to 490.
As for `CC1CCN(CC(=O)N[C@@H]2C[C@H]3CC[C@]2(C)C3(C)C)CC1`, the IC50 in the data set “cells [1]” worked out at 27 µM; in “cells [3]”, 78 µM. Besides, in data set [2], half-maximal cytotoxicity (CC50 at 48 h) was put at 78 µM.
Consider `CC1(C)[C@H]2CC[C@]1(C)[C@H](OC(=O)CCCN1CCCCCC1)C2`, for which it took 0.2 µM to reach half-maximal inhibition in the data set “cells [1]” (IC50). In addition, in data set [2], the CC50 at 48 h was 62.2 µM. Besides, the selectivity ratio in the data set “in vitro” turned out to be 250.
In the case of `CC1(C)[C@H]2CC[C@]1(C)[C@H](OC(=O)CCCN1CCN(CCO)CC1)C2`, the IC50 in the data set “cells [1]” worked out at 0.3 µM; in the data set “cells [3]”, 192 µM. The compound also yielded a CC50 at 48 h in data set [2] of 224 µM. Besides, the selectivity ratio in “in vitro” is 658.
For `CC1(C)[C@H]2CC[C@]1(C)[C@H](OC(=O)CN1CCOCC1)C2`, in that order: 24.9 µM, 291 µM, 327 µM and 13.
For the compound `CC1(C)[C@@H]2CC[C@@]1(C)[C@H](NC(=O)CCN1CCOCC1)C2`, the values for the IC50 in “cells [1]” and in “cells [3]” were 22.1 µM and 312 µM, respectively. In addition, the CC50 at 48 h in data set [2] came out at 312 µM.
Compound `CC1(C)[C@H]2CC[C@]1(C)[C@@H](OC(=O)CN1CCCCC1)C2` gave an IC50 in the data set “cells [1]” of 3.6 µM. Moreover, the CC50 at 48 h in data set [2] was found to be 89.5 µM. Also, the selectivity ratio in the data set “in vitro” turned out to be 25.
`CN[C@H]1CC[C@@H](c2ccc(Cl)c(Cl)c2)c2ccccc21` [SERTRALINE] registered a CC50 at 48 h in data set [2] of 408 µM.
On to `CC1(C)[C@@H]2CC[C@@]1(C)[C@H](OC(=O)CN1CCCCC1)C2`, for which, in the data set “cells [1]”, it took 2.9 µM to reach half-maximal inhibition (IC50). The CC50 at 48 h in data set [2] was determined as 80.5 µM. Also, the selectivity ratio in “in vitro” stood at 28.
For the compound `CC1(C)[C@H]2CC[C@]1(C)[C@H](OC(=O)CN1CCCCCC1)C2`, 1 µM corresponded to half-maximal inhibition in the data set “cells [1]” (IC50). The compound also had a CC50 at 48 h in data set [2] of 71.6 µM. In “in vitro”, the selectivity ratio is 70.
Turning to `CN(C)CCCC(=O)O[C@@H]1C[C@@H]2CC[C@@]1(C)C2(C)C`, in “cells [1]”, the midpoint of inhibition, the IC50, lay at 1.5 µM. Further, the CC50 at 48 h in data set [2] came out at 101 µM. Further, the selectivity ratio in the data set “in vitro” was 67.
